Assay results published in ChEMBL document CHEMBL1649361, “Pyridone and tetramic acid alkaloids from the spider pathogenic fungus Torrubiella sp. BCC 2165” (J Nat Prod, 2010).
Calls of active or inactive are those of the source. The rule behind the calls is not given here.

Assays:
NCI-H187 = test: Cytotoxicity against human NCI-H187 cells by resazurin microplate assay; format: functional, cell-based
Summary of the method: (§1)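 Resazurin microplate assay on human cancer lines: KB (oral epidermoid carcinoma), MCF-7 (breast cancer) and NCI-H187 (small-cell lung cancer). IC50 values were read from the assay, with doxorubicin hydrochloride as the reference standard.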

MCF7 [1] = test: Cytotoxicity against human MCF7 cells by resazurin microplate assay; format: functional, cell-based; summary of the method: as §1
KB [2] = test: Cytotoxicity against human KB cells by resazurin microplate assay; format: functional, cell-based; summary of the method: as §1
Plasmodium falciparum = test: Antimalarial activity against multidrug-resistant Plasmodium falciparum K1 by microculture radioisotope technique; format: functional, organism-based
Vero = test: Cytotoxicity against african freen monkey Vero cells by green fluorescent protein microplate assay; settings: Chlorocebus sabaeus
MCF7 [3] = test: Cytotoxicity against human MCF7 cells at 50 ug/ml by resazurin microplate assay; format: functional, cell-based
Summary of the method: (§2)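 Single-concentration test at 50 µg/mL (119 µM) by resazurin microplate assay on human KB (oral epidermoid carcinoma) or MCF-7 (breast cancer) cells, with doxorubicin hydrochloride as the reference standard.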

KB [4] = test: Cytotoxicity against human KB cells at 50 ug/ml by resazurin microplate assay; format: functional, cell-based; summary of the method: as §2
[5] = system: Mycobacterium tuberculosis; test: Antimycobacterial activity against Mycobacterium tuberculosis H37Ra by GFPMA assay; format: functional, organism-based

Row | Compound | Activity (NCI-H187) | Activity (MCF7 [1]) | IC50 (Plasmodium falciparum) [µM] | IC50 (NCI-H187) [µM] | IC50 (KB [2]) [µM] | other results
1 | CCC(/C=C/C=C/C=C/C(=O)c1c(O)c([C@]2(O)CC[C@@H](O)CC2)c[nH]c1=O)CO (stereo not given in full) | inactive | inactive |  |  |  | Activity (KB [2]): inactive
2 | C[C@H]1[C@@H](O)O[C@@H]2O[C@@]3(C)CC[C@H]4[C@H](C)CC[C@@H]1[C@@]24OO3 [ARTENIMOL] |  |  | 0.004 |  |  | 
3 | COc1cccc2c1C(=O)c1c(O)c3c(c(O)c1C2=O)C[C@@](O)(C(=O)CO)C[C@@H]3O[C@H]1C[C@H](N)[C@H](O)[C@H](C)O1 [DOXORUBICIN] |  |  |  | 0.098 | 0.37 | 
4 | CCC(/C=C/C=C/C=C/C(=O)c1c(O)c([C@]2(O)CC[C@@H](O)CC2)cn(O)c1=O)CO (stereo not given in full) [TORRUBIELLONE A] |  |  | 8.1 | 69 |  | IC50 (Vero): 87 µM; Activity (MCF7 [3]): inactive; Activity (KB [4]): inactive; Activity [5]: inactive
5 | CCC(/C=C/C=C/C=C/C(O)=C1\C(=O)NC(Cc2ccc(O)cc2)C1=O)CO (stereo not given) [TORRUBIELLONE D] | inactive | inactive |  |  | 44 | 
